Screening data: PubChem, The Scripps Research Institute Molecular Screening Center
S1P3 ag – activates the human S1P3 receptor; actives 0.1% (n = 60,000); Q99500; activation, % at 4.5 µM; S1P3 NFAT-BLA reporter cells, agonism, FRET ratio; relative to 1 µM S1P, basal subtracted;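 active means activation above the screen-wide mean plus 3 SD, cut at about 4.5% in these data, passing the limit was not always enough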
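material = human S1P3 NFAT-BLA reporter CHO cells | schedule = 4 h compound at 37 °C, 2 h substrate at RT | measured by = fluorescent BLA substrate, ex 405 nm, em 460/535 nm ratio | controls = 1 µM S1P reference | replication = primary once, confirmation triplicate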
HTR1E agonist – agonists of human 5-HT1E serotonin receptor | activation, % at 6 µM | CHO 5-HT1E Ga15 NFAT-bla reporter, FRET; 0% DMSO wells, 100% control agonist wells | P28566 | actives 0.69% (n = 65,000);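 active means activation above a set limit, the screen-wide mean activation plus 3 SD, cut at about 8.5% in these data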
5HT1E antag – 5-HT1E (human) receptor antagonism. AID 571. inhibition, % at 6 µM. actives 0.99% (n = 65,000). CHO 5-HT1E Ga15 NFAT-bla reporter, FRET, antagonist. P28566;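 active means inhibition above a set limit, the mean inhibition across every tested compound plus 3 SD, cut at about 29% in these data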;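 further: signal is the 460 over 535 nm emission ratio of beta-lactamase substrate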
5HT1a ag – 5-HT1a (human) receptor agonism; CHO 5-HT1a Ga15 NFAT-bla reporter, FRET ratio; 0% basal, 100% maximal reference agonist; actives 0.56% (n = 65,000); P08908; activation, % at 10 µM;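 active means activation above the screen-wide mean activation plus 3 SD, cut at about 19% in these data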
5-HT1A blocker – antagonists of human 5-HT1a serotonin receptor | inhibition, % at 10 µM | P08908 | CHO 5-HT1a Ga15 NFAT-bla reporter, antagonist mode | actives 0.68% (n = 62,000);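 active means inhibition above the mean of all tested compounds plus 3 SD, cut at about 43% in these data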;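 further: receptor stimulated by 5-CT agonist at 100 nM near EC80; beta-lactamase reporter measured by ratiometric fluorescence of a cleavable substrate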
S1P1 ag pot – S1P1 (human) agonism or agonism potentiation | P21453 | S1P1 CRE-bla cells, forskolin, beta-lactamase FRET, potentiator mode; S1P1 agonist co-added at EC20, 2 nM; 100% = saturating reference agonist, 0% = basal | activation, % at 9.5 µM | actives 0.57% (n = 56,000);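 active means activation above a cutoff set at the mean activation of all tested compounds plus 3 SD, cut at about 54% in these data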;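 further: forskolin at 4 µM as EC80 and the EC20 agonist is SEW2871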
Target sequence (P21453 whole entry, looked up): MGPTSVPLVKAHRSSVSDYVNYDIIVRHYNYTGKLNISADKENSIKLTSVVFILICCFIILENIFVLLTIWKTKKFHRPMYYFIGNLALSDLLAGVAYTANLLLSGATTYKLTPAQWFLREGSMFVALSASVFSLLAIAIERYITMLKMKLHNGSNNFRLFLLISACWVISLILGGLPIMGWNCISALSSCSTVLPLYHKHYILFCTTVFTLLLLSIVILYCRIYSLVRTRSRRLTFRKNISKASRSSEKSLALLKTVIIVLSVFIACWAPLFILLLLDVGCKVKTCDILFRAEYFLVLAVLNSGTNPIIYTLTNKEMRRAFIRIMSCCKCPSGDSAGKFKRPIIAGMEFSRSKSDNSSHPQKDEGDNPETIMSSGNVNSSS
Hits are given with their value. The list is not random: actives were taken first. Their share in the collection is about 2.9%.

Screening CC(=O)NCc1cn2c(C)csc2n1 returned S1P3 ag inactive, HTR1E agonist inactive, 5HT1E antag inactive, 5HT1a ag inactive, 5-HT1A blocker inactive and S1P1 ag pot inactive.
OCCCc1nc2n(n1)C(c1cccs1)C=C(c1ccccc1)N2 (configuration not stated) was read as S1P3 ag inactive, HTR1E agonist inactive, 5HT1E antag inactive, 5HT1a ag inactive, 5-HT1A blocker inactive and S1P1 ag pot inactive.
C=CCc1ccccc1OCC(O)CNC (configuration not stated) was read as S1P3 ag inactive, HTR1E agonist 9.4, 5HT1E antag inactive, 5HT1a ag inactive, 5-HT1A blocker inactive and S1P1 ag pot inactive.
Screening CCOc1ccc2cc(S(=O)(=O)N3CCOCC3)ccc2c1 returned S1P3 ag inactive, HTR1E agonist 8.7, 5HT1E antag inactive, 5HT1a ag inactive and 5-HT1A blocker inactive.
CCC(=O)n1nc(NCc2ccccc2OC)nc1NCc1ccccc1OC was read as S1P3 ag inactive, HTR1E agonist inactive, 5HT1E antag inactive, 5HT1a ag inactive and 5-HT1A blocker inactive.
O=C(Cc1ccc(-n2cccc2)cc1)NCc1cccs1 was read as S1P3 ag inactive, HTR1E agonist inactive, 5HT1E antag 51, 5HT1a ag inactive, 5-HT1A blocker inactive and S1P1 ag pot inactive.
`CCN(CC)S(=O)(=O)c1cc(Br)c(C)cc1OC` gave S1P3 ag inactive, HTR1E agonist inactive, 5HT1E antag inactive, 5HT1a ag inactive, 5-HT1A blocker inactive and S1P1 ag pot inactive.
`c1ccc2c(c1)[nH]c1c(N3CCC4(CC3)OCCO4)ncnc12` gave S1P3 ag inactive, HTR1E agonist inactive, 5HT1E antag inactive, 5HT1a ag inactive and S1P1 ag pot inactive.
Screening CC1CCN(CCCNC(=O)CN2CCN(Cc3ccc(Cl)cc3)C2=O)CC1 returned S1P3 ag inactive, HTR1E agonist inactive, 5HT1E antag 31, 5HT1a ag inactive, 5-HT1A blocker inactive and S1P1 ag pot inactive.
c1ccc(-n2nc3c(ccc4cnnc43)[nH]2)cc1 was read as S1P3 ag inactive, HTR1E agonist inactive, 5HT1E antag inactive, 5HT1a ag inactive, 5-HT1A blocker inactive and S1P1 ag pot inactive.
Cc1cc(NC(=O)CSc2n[nH]c(CC(C)C)n2)no1 was read as S1P3 ag inactive, HTR1E agonist inactive, 5HT1E antag inactive, 5HT1a ag inactive, 5-HT1A blocker inactive and S1P1 ag pot inactive.
For COc1ccc(OC)c(S(=O)(=O)N2CCC(C(=O)N3CCc4ccccc4C3)CC2)c1 the results were S1P3 ag inactive, HTR1E agonist inactive, 5HT1E antag inactive, 5HT1a ag inactive, 5-HT1A blocker inactive and S1P1 ag pot inactive.
`CC1CCCCN1C(=O)CSc1nnc(-c2c[nH]c3ccccc23)o1` (configuration not stated) gave S1P3 ag inactive, HTR1E agonist 23, 5HT1E antag inactive, 5HT1a ag inactive, 5-HT1A blocker inactive and S1P1 ag pot inactive.
For Oc1c(CN2CCCCC2)cc(COCc2ccccc2)c2cccnc12 the results were S1P3 ag inactive, HTR1E agonist inactive, 5HT1E antag 48, 5HT1a ag inactive, 5-HT1A blocker inactive and S1P1 ag pot inactive.
Cc1cc(NC(=O)CSc2nc(-c3ccco3)cc(C(F)(F)F)n2)no1 was read as S1P3 ag inactive, HTR1E agonist inactive, 5HT1E antag 68, 5HT1a ag inactive, 5-HT1A blocker 59 and S1P1 ag pot inactive.
`Cc1ccc(OCC(O)Cn2c(=N)n(CCN3CCCCC3)c3ccccc32)cc1` (configuration not stated) gave S1P3 ag inactive, HTR1E agonist inactive, 5HT1E antag inactive, 5HT1a ag inactive, 5-HT1A blocker 43 and S1P1 ag pot inactive.
CCCOCCOC(=O)c1[nH]c2c(c1C)C(=O)CC(c1cc(OC)ccc1OC)C2 (configuration not stated) was read as S1P3 ag inactive, HTR1E agonist inactive, 5HT1E antag 81, 5HT1a ag inactive, 5-HT1A blocker 76 and S1P1 ag pot inactive.
Screening CCOc1cc(C(=O)Nc2ccc3c(c2)OCO3)ccc1OC(F)F returned S1P3 ag inactive, HTR1E agonist inactive, 5HT1E antag inactive, 5HT1a ag inactive, 5-HT1A blocker inactive and S1P1 ag pot inactive.
For O=C(CN1CCN(c2ccc(Cl)cc2)CC1)c1ccc2c(c1)OCO2 the results were S1P3 ag inactive, HTR1E agonist 15, 5HT1E antag inactive, 5HT1a ag inactive, 5-HT1A blocker inactive and S1P1 ag pot inactive.
`Cc1ccc(Cn2c(SCc3cccnc3)nc3c2c(=O)n(C)c(=O)n3C)cc1` gave S1P3 ag inactive, HTR1E agonist inactive, 5HT1E antag inactive, 5HT1a ag 29, 5-HT1A blocker inactive and S1P1 ag pot inactive.
CCCCn1c2c(c3ccccc31)CCc1nonc1-2 was read as S1P3 ag inactive, HTR1E agonist inactive, 5HT1E antag inactive, 5HT1a ag inactive, 5-HT1A blocker inactive and S1P1 ag pot inactive.
For COc1cccc(OCCOCCNCCO)c1 the results were S1P3 ag inactive, HTR1E agonist inactive, 5HT1E antag inactive, 5HT1a ag 42, 5-HT1A blocker inactive and S1P1 ag pot inactive.
Screening CCN(CC)c1ccc2c(C)c(CN3CCOCC3)c(=O)oc2c1 returned S1P3 ag inactive, HTR1E agonist inactive, 5HT1E antag inactive, 5HT1a ag 23, 5-HT1A blocker inactive and S1P1 ag pot inactive.
For COc1ccc(-c2ccc(SCC(=O)N3CCCC3)nn2)cc1OC the results were S1P3 ag inactive, HTR1E agonist inactive, 5HT1E antag 30.4, 5HT1a ag inactive, 5-HT1A blocker inactive and S1P1 ag pot inactive.
Screening CCOC(=O)c1nnn(-c2nonc2N)c1COc1cc(C)c(Cl)c(C)c1 returned S1P3 ag inactive, HTR1E agonist inactive, 5HT1E antag inactive, 5HT1a ag inactive, 5-HT1A blocker 49 and S1P1 ag pot inactive.
CC1=NC(C(F)(F)F)(C(F)(F)F)C2=C(CC(C)(C)CC2=O)N1Cc1ccco1 was read as S1P3 ag inactive, HTR1E agonist inactive, 5HT1E antag inactive, 5HT1a ag inactive and 5-HT1A blocker inactive.
For COc1ccc(OC)c(C(=O)CN2C(=O)NC(C)(c3ccccc3)C2=O)c1 (configuration not stated) the results were S1P3 ag inactive, HTR1E agonist inactive, 5HT1E antag inactive, 5HT1a ag 161.0, 5-HT1A blocker inactive and S1P1 ag pot inactive.
Cc1ccc2c(c1)C1OCCC1C1N2C(=O)C2C(C(=O)O)C3C=CC21O3 (configuration not stated) was read as S1P3 ag inactive, HTR1E agonist inactive, 5HT1E antag inactive, 5HT1a ag 21, 5-HT1A blocker inactive and S1P1 ag pot inactive.
CCCOC(=O)c1ccc(Oc2cn[nH]c2-c2ccc(OCC)cc2O)cc1 was read as S1P3 ag inactive, HTR1E agonist inactive, 5HT1E antag inactive, 5HT1a ag inactive, 5-HT1A blocker inactive and S1P1 ag pot inactive.
O=S(=O)(c1ccc2oc3ccc(S(=O)(=O)N4CCCC4)cc3c2c1)N1CCCC1 was read as S1P3 ag inactive, HTR1E agonist inactive, 5HT1E antag inactive, 5HT1a ag inactive, 5-HT1A blocker inactive and S1P1 ag pot inactive.
